Sampled rows, rich in hits. Any-hit rate of the full collection: about 2.6%.
Ecoli rRNA inh: inhibits bacterial ribosomal RNA function over humanized ribosomes; E. coli WT GFP vs humanized-ribosome RFP mutants, fluorescence, 24 h; stronger effect = lower value; DMSO median 0, no signal -100; GFP signal change (wild-type ribosome), % (test concentration not listed); hit rate 1.6% among 350,000; AID 720706;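 active = significant combined selectivity score with lowered wild-type GFP, culture density cut under 30%, mutant RFP and density less affected; inactive = any of these conditions unmet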
Vif inh: HIV Vif inhibition; HEK293T cells, Vif self-association by quenched fluorescence, imaging, 24 h; inhibition, % at 7.49 µM; hit rate 0.35% among 340,000; AID 602346; in the data active = inhibition above about 50%, passing the limit was not always enough; inconclusive = no clear call, values can overlap the other calls; inactive = below about 31%
S100A4 inh HTS: blocks human S100A4 binding to myosin IIA peptide. P26447. S100A4/TAMRA-MyoIIA peptide fluorescence polarization. inhibition, % at 10.7 µM. hit rate 0.14% among 360,000;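 active = mean inhibition of at least 70% across replicates, with every replicate also reaching that level; inconclusive = mean inhibition reaches 70% but some replicates fall short; inactive = mean inhibition below 70%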
Target sequence (P26447 whole entry, looked up): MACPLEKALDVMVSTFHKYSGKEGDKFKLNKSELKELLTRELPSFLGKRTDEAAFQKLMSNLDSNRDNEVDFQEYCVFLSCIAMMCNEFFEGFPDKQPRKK
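Test system – S100A4 monomer (human) · Compound – single-point compound testing · Schedule – 5 min incubation before reading · Probe or stimulus – TAMRA-labelled myosin IIA heavy-chain peptide probe, 5 nM · Benchmarks – neutral control DMSO, positive control TFP · Medium – Calcium-containing HEPES buffer, pH 7.2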
Env fusion inh: HIV envelope-mediated fusion inhibition; HeLa-JRFL Env/CEM21 cell fusion, luciferase; inhibition, % at 12.3 µM; hit rate 1.1% among 360,000;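 active = mean replicate inhibition score of at least 50 and every replicate individually at or above 50; inconclusive = only one of the two criteria met; inactive = mean below 50 and not all replicates reaching 50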;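 note: 0% = plate neutral controls and 100% = maraviroc near 300 nM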
miR-122 sensor: miR-122 inhibition in Huh7 cells; hit rate 0.3% among 340,000; activation (reporter increase), % at 12.5 µM; Huh7 miR-122 Renilla luciferase sensor, 48 h; neutral wells = 0, positive control = 100;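 active = mean replicate activation score at least 90 and every replicate individually at or above 90; inconclusive = only one of the two criteria met; inactive = neither criterion met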;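 note: higher luciferase means less miR-122 activity so hits act as miR-122 inhibitors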
FN deposition inh: fibronectin deposition inhibition | AH1F fibroblasts, Alexa488-fibronectin deposition fluorescence, overnight | inhibition, % at 12.6 µM | hit rate 0.086% among 350,000;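 active = mean inhibition across replicates of 30% or more, regardless of how many single replicates reach that level; inconclusive = mean under 30% yet at least half of replicates reach 30%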;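 note: positive control wells lacked labelled fibronectin entirely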
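test system = AH1F fibroblasts assembling fluorescent fibronectin matrix | quantity = 10000 AH1F cells per well | buffer or medium = DMEM plus 2% serum, read in PBS | doses = single dose, pinned | incubation = 1 h cell attachment, overnight exposure to compound and label | detection = fluorescence at 485 nm excitation, 525 nm emission | read-out basis = inhibition from reduced deposited-fibronectin fluorescence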
Active calls of the source: *; ? = inconclusive; / = no result given; ! = not confirmed by another sample; [ ] = remark or other dose.

SMILES | Ecoli rRNA inh | Vif inh | S100A4 inh HTS | Env fusion inh | miR-122 sensor | FN deposition inh
C[C@@H]1CN([C@@H](C)CO)C(=O)c2cc(NS(=O)(=O)c3ccccc3)ccc2O[C@H]1CN(C)C(=O)Nc1ccc(F)cc1 | 1 | / | 3 | -2[16.7 µM] | 1[16.7 µM] | /
O=C(Nc1cccc(-c2nc3ccccc3c(=O)o2)c1)c1ccccc1 | -20* | 5 | -16 | -13 | / | -2
CCCNC(=O)N1[C@H](CO)[C@@H]2c3ccccc3N(C(=O)c3ccc(F)cc3)C[C@@H]21 | 5 | / | 124* | / | -12[16.7 µM] | /
C(=N\Nc1ccc2nncn2n1)/c1ccccn1 | -34* | 6 | 0 | -3 | -3 | 6
O=C(COc1ccccc1Cl)Nc1ccc(C(=O)O)cc1NC(=O)COc1ccccc1Cl | / | 2 | 3 | 6 | 4 | 9
C[C@H](CO)N1C[C@H](C)[C@@H](CN(C)CC2CCCCC2)Oc2c(NC(=O)C3CC3)cccc2C1=O | -1 | 3 | -2 | 36[16.7 µM] | 114*![16.7 µM] | 6
O=C(NCCCN1CCOCC1)c1ccc(S(=O)(=O)Nc2ccccc2)cc1 | 8 | -19 | 0 | / | 5 | -1
COC(=O)CC1C(=O)NCCN1C(=S)NC(=O)CCc1ccccc1 (stereo unspecified) | 4 | 1 | 1 | -84 | -2 | 1
Cc1ccc(S(=O)(=O)N2CCCCC2)cc1NC(=O)Cn1c(=O)cnc2ccccc21 | -3 | -7 | -9 | 59* | 8 | 4
CCCNC(=O)Nc1ccc2c(c1)OC[C@@H](C)N(Cc1ccccc1)C[C@@H](C)[C@H](OC)CN(C)C2=O | 2 | / | -9 | / | -2[16.7 µM] | -8
CCCC#Cc1cnc2c(c1)C(=O)N([C@@H](C)CO)C[C@@H](C)[C@@H](CN(C)Cc1ccncc1)O2 | 5 | / | -2 | -6[16.7 µM] | 5[16.7 µM] | 1
O=C(NCCOc1ccccc1F)c1cc([N+](=O)[O-])ccc1N1CCOCC1 | 6 | -4 | -9 | 63* | 0 | /
C[C@@H]1CN([C@H](C)CO)C(=O)c2cc(NC(=O)Nc3ccc(F)cc3)ccc2O[C@@H](C)CCCCO[C@@H]1CN(C)Cc1ccncc1 | 1 | / | / | 6[16.7 µM] | -4[16.7 µM] | 8
O=C(C[C@@H]1CC[C@@H]2[C@H](COC[C@@H](O)CN2C(=O)Cc2ccccc2)O1)NC1CCC1 | 1 | / | 51 | / | -1[16.7 µM] | -5
CCCC(=O)N1CCN(c2nc3c(OC)ccc(Cl)c3s2)CC1 | -36* | 14 | 3 | -5 | -3 | -8
C[C@H]1CN([C@@H](C)CO)C(=O)c2cc(/C=C/c3ccccc3)cnc2O[C@@H]1CN(C)C | -3 | / | 10 | -34[16.7 µM] | 0[16.7 µM] | 12
CC(=O)Nc1cccc(NC(=O)CSc2ccc(-c3cccnc3)nn2)c1 | -26* | -5 | -13 | -52 | / | 3
COc1ccccc1NC(=O)N[C@@H]1C=C[C@H](CC(=O)N2CCC(Cc3ccccc3)CC2)O[C@@H]1CO | -8 | / | -2 | 18[16.7 µM] | -2[16.7 µM] | 2
Cc1cc(O)c(-c2cc(O)c(C)cc2O)cc1O | 10 | 2 | -3 | -9 | -12 | 37*
COc1ccc(NC(=O)N2CCC(c3nc4ccccc4[nH]3)CC2)cc1 | -22* | 21 | -1 | -2 | -1 | 3
CC(C)C[C@H]1CN([C@@H](Cc2ccccc2)CN2CCC[C@@H]2CN2C(=O)C(=O)NC[C@@H]2Cc2ccc(O)cc2)C(=O)C(=O)N1CC1CCCCCC1 | -16 | 4 | -5 | -37 | 13 | /
O=C(N/N=C/c1c[nH]c2ccccc12)c1cc(-c2ccc(-c3ccccc3)cc2)n[nH]1 | / | 20 | / | -188 | -14 | 0
CO[C@H]1CN(C)C(=O)c2cc(NC(C)=O)ccc2OC[C@@H](C)N(Cc2nccs2)C[C@H]1C | 1 | / | -3 | 70*[16.7 µM] | -3[16.7 µM] | 5
O=C(NCc1ccccc1)C1C(c2ccccc2)=Nc2ccccc2N1C(=O)c1cnccn1 (stereo unspecified) | / | / | -5 | 8 | / | 3
C[C@@H]1CCCCO[C@@H](CN(C)C(=O)Nc2cccc3ccccc23)[C@@H](C)CN([C@H](C)CO)C(=O)c2cc(NC(=O)Nc3cccc4ccccc34)ccc2O1 | 4 | / | -17 | -12[16.7 µM] | 1[16.7 µM] | -3
SMILES | Ecoli rRNA inh | Vif inh | S100A4 inh HTS | Env fusion inh | miR-122 sensor | FN deposition inh
O=C(COC(=O)CCCc1nc2ccccc2s1)NC(=O)NCc1ccco1 | -19* | 1 | 9 | 1 | 0 | -5
CC(=O)N(C)C[C@H]1Oc2ccc(N)cc2C(=O)N(C)C[C@@H]1C | 0 | / | / | / | / | /
C[C@@H]1CN([C@@H](C)CO)C(=O)c2cc(NC(=O)C3CCCCC3)ccc2O[C@H]1CN(C)Cc1ccc(-c2ccccc2)cc1 | -1 | / | -16 | / | -7[16.7 µM] | 30*
O=C(Nc1ccc(C(=O)OC2CCCCC2)cc1)c1ccncc1 | -5 | -38 | 4 | 75* | / | -5
COc1cccc(S(=O)(=O)N(C)C[C@H]2Oc3cc(C4=CCCCC4)ccc3S(=O)(=O)N([C@H](C)CO)C[C@H]2C)c1 | 1 | / | / | 69*[16.7 µM] | -14[16.7 µM] | /
C[C@H]1c2cccc(O)c2C(O)=C2C(=O)[C@]3(O)C(O)=C(C(N)=O)C(=O)[C@@H](N(C)C)[C@@H]3[C@@H](O)[C@@H]21 | / | -2 | / | / | 7 | /
CCCNC(=O)[C@@H]1[C@@H](CO)[C@@H]2Cn3c(cccc3=O)[C@H]1N2CCC(F)(F)F | 0 | / | 123* | / | / | -5
O=C(O)c1ccccc1Nc1ccc(OC(F)F)cc1 | -16* | 0 | -2 | -17 | / | 5
COc1ccc(NC(=O)CN2CCCCC2)cc1 | / | 18 | / | / | 4 | /
O=S(=O)(CCSc1nc2ccccc2o1)c1nc2ccccc2s1 | -32*! | ? | 3 | / | -1 | /
C[C@@H]1CN([C@H](C)CO)C(=O)c2cc(NC(=O)Nc3ccc(C(F)(F)F)cc3)ccc2O[C@@H](C)CCCCO[C@H]1CN(C)C(=O)Nc1ccc(C(F)(F)F)cc1 | 1 | / | / | 115*[16.7 µM] | -14[16.7 µM] | -11
CCCC#Cc1ccc([C@H]2[C@H]3CN(S(=O)(=O)Cc4ccccc4)CCCCN3[C@H]2CO)cc1 | 0 | / | 3 | / | -5[16.7 µM] | /
CC(C)NC(=O)N(C)C[C@@H]1Oc2ccc(NC(=O)Cc3cn(C)c4ccccc34)cc2C(=O)N([C@@H](C)CO)C[C@H]1C | 3 | / | -3 | / | 3[16.7 µM] | /
O=C(CNC(=O)c1ccco1)N/N=C/c1ccc(O)c([N+](=O)[O-])c1 | 2 | 8 | -1 | -2 | -12 | -5
COc1ccc(-c2c[n+](CC(=O)c3ccccc3)c3n2CCCCC3)cc1 | -49* | 1 | 3 | 5 | / | -25
CCOC(=O)c1oc2cccc(O)c2c1C | / | -20 | / | -263 | -16 | -4
C[C@@H]1CN([C@@H](C)CO)C(=O)Cc2cc(NC(=O)Nc3ccccc3)ccc2O[C@H]1CN(C)CC1CCCCC1 | 3 | / | 2 | / | -7[16.7 µM] | -5
CC(C)[C@H](C)NC(=O)N(C)C[C@H]1OCc2ccccc2-c2ccccc2C(=O)N([C@@H](C)CO)C[C@H]1C | 2 | / | / | / | / | -4

High-throughput results from PubChem.
